Experimental data reported in ChEMBL document CHEMBL1773048, “Synthesis of glycopeptide dendrimers, dimerization and affinity for Concanavalin A” (Bioorg Med Chem, 2011).
Where a SMILES comes first, the peptide text is derived from it. Bridges are numbered along the chain shown (N, C = ends). Roman numbers before positions name the chains, in order. [ ]: non-standard residue; d: D form. The star is where a group is joined. αMan = OC[C@H]1O[C@H](*)[C@@H](O)[C@@H](O)[C@@H]1O; Mpa = O=C(O)CCS

Assays:
[1] = Ratio of methyl alpha-D-mannoside IC50 to compound IC50 for binding affinity to Concanavalin A
Summary of the method: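 Relative potency is IC50 of methyl α-D-mannoside divided by inhibitor IC50. The reference is measured under the same conditions on the same plate by enhanced-sensitivity ELLA, and reference IC50 values are corrected to a common experimental value.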

[2] = Displacement of yeast mannan from Concanavalin A by Enzyme-linked lectin assay
Summary of the method: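 Enhanced-sensitivity ELLA. Yeast mannan (10 µg/mL in PBS with CaCl2 and MnCl2) is coated overnight on plates and blocked 1 h at 37 °C with PBS containing 10 mg/mL BSA. Two-fold serial dilutions of inhibitor are preincubated 1 h at 37 °C with biotinylated Con A (5 µg/mL), transferred to the plates and incubated 1 h at 37 °C. Preformed Neutravidin–biotin-HRP is added for 1 h, then ABTS/H2O2 at pH 4.0. A415 is read after 5 min. IC50 is taken at 50% inhibition, at least triplicate.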

[3] = Ratio of methyl alpha-D-mannoside IC50 to compound IC50 for binding affinity to Concanavalin A per carbohydrate moiety
Summary of the method: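 Valency-normalised relative potency is IC50 of methyl α-D-mannoside divided by (inhibitor IC50 × n), where n is the number of mannose units. The reference IC50 is measured on the same plate by enhanced-sensitivity ELLA.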

Compound | Ratio IC50 [1] | IC50 [2] [µM] | Ratio IC50 [3]
NC(=O)[C@H](CCCCNC(=O)[C@H](CCCCNC(=O)[C@H](Cc1ccc(O)cc1)NC(=O)CCS[C@H]1O[C@H](CO)[C@@H](O)[C@H](O)[C@@H]1O)NC(=O)[C@H](Cc1ccc(O)cc1)NC(=O)CCS[C@@H]1O[C@@H](CO)[C@H](O)[C@@H](O)[C@H]1O)NC(=O)[C@H](CCCCNC(=O)[C@H](Cc1ccc(O)cc1)NC(=O)CCS[C@H]1O[C@H](CO)[C@@H](O)[C@H](O)[C@@H]1O)NC(=O)[C@H](Cc1ccc(O)cc1)NC(=O)CCS[C@@H]1O[C@@H](CO)[C@H](O)[C@@H](O)[C@H]1O | 25.4 | 52 | 6.4
O=[N+]([O-])c1ccc(O[C@H]2O[C@H](CO)[C@@H](O)[C@H](O)[C@@H]2O)cc1 | 2.1 | 644 | 2.1
CO[C@H]1O[C@H](CO)[C@@H](O)[C@H](O)[C@@H]1O | 1 | 1320 | 1
NC(=O)[C@H](CCC(=O)O)NC(=O)[C@H](CCCCNC(=O)[C@H](CCCCNC(=O)[C@H](Cc1ccc(O)cc1)NC(=O)CCS[C@H]1O[C@H](CO)[C@@H](O)[C@H](O)[C@@H]1O)NC(=O)[C@H](Cc1ccc(O)cc1)NC(=O)CCS[C@@H]1O[C@@H](CO)[C@H](O)[C@@H](O)[C@H]1O)NC(=O)[C@H](CCCCNC(=O)[C@H](Cc1ccc(O)cc1)NC(=O)CCS[C@H]1O[C@H](CO)[C@@H](O)[C@H](O)[C@@H]1O)NC(=O)[C@H](Cc1ccc(O)cc1)NC(=O)CCS[C@@H]1O[C@@H](CO)[C@H](O)[C@@H](O)[C@H]1O | 14.2 | 93 | 3.6
OC[C@H]1OC(O)[C@@H](O)[C@@H](O)[C@@H]1O (stereo partly drawn) [D-MANNOSE] | 0.13 | 10500 | 0.13
NC(=O)[C@H](CCCCNC(=O)[C@H](Cc1ccc(O)cc1)NC(=O)CCS[C@H]1O[C@H](CO)[C@@H](O)[C@H](O)[C@@H]1O)NC(=O)[C@H](Cc1ccc(O)cc1)NC(=O)CCS[C@@H]1O[C@@H](CO)[C@H](O)[C@@H](O)[C@H]1O | 8.8 | 150 | 4.4
N=C(N)NCCC[C@H](NC(=O)[C@H](CCCCNC(=O)[C@H](Cc1ccc(O)cc1)NC(=O)CCS[C@@H]1O[C@@H](CO)[C@H](O)[C@@H](O)[C@H]1O)NC(=O)[C@H](Cc1ccc(O)cc1)NC(=O)CCS[C@H]1O[C@H](CO)[C@@H](O)[C@H](O)[C@@H]1O)C(=O)NCCCC[C@H](NC(=O)[C@H](CCCNC(=N)N)NC(=O)[C@H](CCCCNC(=O)[C@H](Cc1ccc(O)cc1)NC(=O)CCS[C@H]1O[C@H](CO)[C@@H](O)[C@H](O)[C@@H]1O)NC(=O)[C@H](Cc1ccc(O)cc1)NC(=O)CCS[C@H]1O[C@H](CO)[C@@H](O)[C@H](O)[C@@H]1O)C(N)=O | 14.3 | 92 | 3.6
NC(=O)[C@H](CSSC[C@H](NC(=O)[C@H](CCCCNC(=O)[C@H](CCCCNC(=O)[C@H](Cc1ccc(O)cc1)NC(=O)CCS[C@H]1O[C@H](CO)[C@@H](O)[C@H](O)[C@@H]1O)NC(=O)[C@H](Cc1ccc(O)cc1)NC(=O)CCS[C@@H]1O[C@@H](CO)[C@H](O)[C@@H](O)[C@H]1O)NC(=O)[C@H](CCCCNC(=O)[C@H](Cc1ccc(O)cc1)NC(=O)CCS[C@H]1O[C@H](CO)[C@@H](O)[C@H](O)[C@@H]1O)NC(=O)[C@H](Cc1ccc(O)cc1)NC(=O)CCS[C@@H]1O[C@@H](CO)[C@H](O)[C@@H](O)[C@H]1O)C(N)=O)NC(=O)[C@H](CCCCNC(=O)[C@H](CCCCNC(=O)[C@H](Cc1ccc(O)cc1)NC(=O)CCS[C@H]1O[C@H](CO)[C@@H](O)[C@H](O)[C@@H]1O)NC(=O)[C@H](Cc1ccc(O)cc1)NC(=O)CCS[C@@H]1O[C@@H](CO)[C@H](O)[C@@H](O)[C@H]1O)NC(=O)[C@H](CCCCNC(=O)[C@H](Cc1ccc(O)cc1)NC(=O)CCS[C@H]1O[C@H](CO)[C@@H](O)[C@H](O)[C@@H]1O)NC(=O)[C@H](Cc1ccc(O)cc1)NC(=O)CCS[C@@H]1O[C@@H](CO)[C@H](O)[C@@H](O)[C@H]1O | 660 | 2 | 83
NC(=O)[C@H](CCCCNC(=O)[C@H](CCC(=O)O)NC(=O)[C@H](CCCCNC(=O)[C@H](Cc1ccc(O)cc1)NC(=O)CCS[C@@H]1O[C@@H](CO)[C@H](O)[C@@H](O)[C@H]1O)NC(=O)[C@H](Cc1ccc(O)cc1)NC(=O)CCS[C@H]1O[C@H](CO)[C@@H](O)[C@H](O)[C@@H]1O)NC(=O)[C@H](CCC(=O)O)NC(=O)[C@H](CCCCNC(=O)[C@H](Cc1ccc(O)cc1)NC(=O)CCS[C@H]1O[C@H](CO)[C@@H](O)[C@H](O)[C@@H]1O)NC(=O)[C@H](Cc1ccc(O)cc1)NC(=O)CCS[C@H]1O[C@H](CO)[C@@H](O)[C@H](O)[C@@H]1O | 22 | 60 | 5.5

More lines, in order of falling IC50 [2], values ahead:

Ratio IC50 [1] | IC50 [2] [µM] | Ratio IC50 [3] | Compound
12.7 | 104 | 6.4 | NC(=O)[C@H](CSSC[C@H](NC(=O)[C@H](Cc1ccc(O)cc1)NC(=O)CCS[C@H]1O[C@H](CO)[C@@H](O)[C@H](O)[C@@H]1O)C(N)=O)NC(=O)[C@H](Cc1ccc(O)cc1)NC(=O)CCS[C@H]1O[C@H](CO)[C@@H](O)[C@H](O)[C@@H]1O (I: [Mpa](αMan)-Tyr-Cys-NH2 / II: [Mpa](αMan)-Tyr-Cys-NH2; disulfide I:3-II:3)
20.6 | 64 | 5.2 | NC(=O)[C@H](CCCCNC(=O)[C@H](CO)NC(=O)[C@H](CCCCNC(=O)[C@H](Cc1ccc(O)cc1)NC(=O)CCS[C@@H]1O[C@@H](CO)[C@H](O)[C@@H](O)[C@H]1O)NC(=O)[C@H](Cc1ccc(O)cc1)NC(=O)CCS[C@H]1O[C@H](CO)[C@@H](O)[C@H](O)[C@@H]1O)NC(=O)[C@H](CO)NC(=O)[C@H](CCCCNC(=O)[C@H](Cc1ccc(O)cc1)NC(=O)CCS[C@H]1O[C@H](CO)[C@@H](O)[C@H](O)[C@@H]1O)NC(=O)[C@H](Cc1ccc(O)cc1)NC(=O)CCS[C@H]1O[C@H](CO)[C@@H](O)[C@H](O)[C@@H]1O
21.3 | 62 | 5.3 | N=C(N)NCCC[C@H](NC(=O)[C@H](CCCCNC(=O)[C@H](CCCCNC(=O)[C@H](Cc1ccc(O)cc1)NC(=O)CCS[C@H]1O[C@H](CO)[C@@H](O)[C@H](O)[C@@H]1O)NC(=O)[C@H](Cc1ccc(O)cc1)NC(=O)CCS[C@@H]1O[C@@H](CO)[C@H](O)[C@@H](O)[C@H]1O)NC(=O)[C@H](CCCCNC(=O)[C@H](Cc1ccc(O)cc1)NC(=O)CCS[C@H]1O[C@H](CO)[C@@H](O)[C@H](O)[C@@H]1O)NC(=O)[C@H](Cc1ccc(O)cc1)NC(=O)CCS[C@@H]1O[C@@H](CO)[C@H](O)[C@@H](O)[C@H]1O)C(N)=O
24 | 55 | 6 | NC(=O)[C@H](CO)NC(=O)[C@H](CCCCNC(=O)[C@H](CCCCNC(=O)[C@H](Cc1ccc(O)cc1)NC(=O)CCS[C@H]1O[C@H](CO)[C@@H](O)[C@H](O)[C@@H]1O)NC(=O)[C@H](Cc1ccc(O)cc1)NC(=O)CCS[C@@H]1O[C@@H](CO)[C@H](O)[C@@H](O)[C@H]1O)NC(=O)[C@H](CCCCNC(=O)[C@H](Cc1ccc(O)cc1)NC(=O)CCS[C@H]1O[C@H](CO)[C@@H](O)[C@H](O)[C@@H]1O)NC(=O)[C@H](Cc1ccc(O)cc1)NC(=O)CCS[C@@H]1O[C@@H](CO)[C@H](O)[C@@H](O)[C@H]1O
25.4 | 52 | 6.4 | NC(=O)[C@H](CSSC[C@H](NC(=O)[C@H](CCCCNC(=O)[C@H](Cc1ccc(O)cc1)NC(=O)CCS[C@H]1O[C@H](CO)[C@@H](O)[C@H](O)[C@@H]1O)NC(=O)[C@H](Cc1ccc(O)cc1)NC(=O)CCS[C@@H]1O[C@@H](CO)[C@H](O)[C@@H](O)[C@H]1O)C(N)=O)NC(=O)[C@H](CCCCNC(=O)[C@H](Cc1ccc(O)cc1)NC(=O)CCS[C@H]1O[C@H](CO)[C@@H](O)[C@H](O)[C@@H]1O)NC(=O)[C@H](Cc1ccc(O)cc1)NC(=O)CCS[C@@H]1O[C@@H](CO)[C@H](O)[C@@H](O)[C@H]1O
455 | 2.9 | 57 | NC(=O)[C@H](CCCCNC(=O)[C@H](CCCCNC(=O)[C@H](CCCCNC(=O)[C@H](Cc1ccc(O)cc1)NC(=O)CCS[C@H]1O[C@H](CO)[C@@H](O)[C@H](O)[C@@H]1O)NC(=O)[C@H](Cc1ccc(O)cc1)NC(=O)CCS[C@@H]1O[C@@H](CO)[C@H](O)[C@@H](O)[C@H]1O)NC(=O)[C@H](CCCCNC(=O)[C@H](Cc1ccc(O)cc1)NC(=O)CCS[C@@H]1O[C@@H](CO)[C@H](O)[C@@H](O)[C@H]1O)NC(=O)[C@H](Cc1ccc(O)cc1)NC(=O)CCS[C@@H]1O[C@@H](CO)[C@H](O)[C@@H](O)[C@H]1O)NC(=O)[C@H](CCCCNC(=O)[C@H](CCCCNC(=O)[C@H](Cc1ccc(O)cc1)NC(=O)CCS[C@@H]1O[C@@H](CO)[C@H](O)[C@@H](O)[C@H]1O)NC(=O)[C@H](Cc1ccc(O)cc1)NC(=O)CCS[C@H]1O[C@H](CO)[C@@H](O)[C@H](O)[C@@H]1O)NC(=O)[C@H](CCCCNC(=O)[C@H](Cc1ccc(O)cc1)NC(=O)CCS[C@H]1O[C@H](CO)[C@@H](O)[C@H](O)[C@@H]1O)NC(=O)[C@H](Cc1ccc(O)cc1)NC(=O)CCS[C@H]1O[C@H](CO)[C@@H](O)[C@H](O)[C@@H]1O
